Experimental data published in ChEMBL document CHEMBL3853286, “Screening and Biological Effects of Marine Pyrroloiminoquinone Alkaloids: Potential Inhibitors of the HIF-1α/p300 Interaction” (J Nat Prod, 2016).
Calls of active or inactive are those of the source. The calls are words filed in the database; no cut-off is given here.

How the values were obtained:
[1] = target: T1, Hypoxia-inducible factor 1-alpha (Homo sapiens, UniProt Q16665); experiment: Inhibition of hypoxia-induced HIF1alpha transcriptional activity in human HCT116 cells at 0.1 to 10 uM measured after 18 hrs by hypoxia response element-driven dual luciferase reporter gene assay relative to hypoxia control; assay type: cell-based; conditions: HCT-116
Method in brief: (§1)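 HCT 116 cells seeded 50 000/well and cotransfected (Lipofectamine 2000) with 100 ng pGL4.42 HRE-firefly luciferase and 10 ng pRL-TK Renilla. After 24 h, treated in 0.1% FBS medium with compound (0.01−10 μM), chetomin (0.5 μM) or tirapazamine (25 μM). Incubated 18 h at 0.5% O2 or normoxia. HRE:TK ratio normalized to hypoxic DMSO control. Wilcoxon test with Hochberg correction.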
Target sequence in this assay (Q16665 whole entry, looked up): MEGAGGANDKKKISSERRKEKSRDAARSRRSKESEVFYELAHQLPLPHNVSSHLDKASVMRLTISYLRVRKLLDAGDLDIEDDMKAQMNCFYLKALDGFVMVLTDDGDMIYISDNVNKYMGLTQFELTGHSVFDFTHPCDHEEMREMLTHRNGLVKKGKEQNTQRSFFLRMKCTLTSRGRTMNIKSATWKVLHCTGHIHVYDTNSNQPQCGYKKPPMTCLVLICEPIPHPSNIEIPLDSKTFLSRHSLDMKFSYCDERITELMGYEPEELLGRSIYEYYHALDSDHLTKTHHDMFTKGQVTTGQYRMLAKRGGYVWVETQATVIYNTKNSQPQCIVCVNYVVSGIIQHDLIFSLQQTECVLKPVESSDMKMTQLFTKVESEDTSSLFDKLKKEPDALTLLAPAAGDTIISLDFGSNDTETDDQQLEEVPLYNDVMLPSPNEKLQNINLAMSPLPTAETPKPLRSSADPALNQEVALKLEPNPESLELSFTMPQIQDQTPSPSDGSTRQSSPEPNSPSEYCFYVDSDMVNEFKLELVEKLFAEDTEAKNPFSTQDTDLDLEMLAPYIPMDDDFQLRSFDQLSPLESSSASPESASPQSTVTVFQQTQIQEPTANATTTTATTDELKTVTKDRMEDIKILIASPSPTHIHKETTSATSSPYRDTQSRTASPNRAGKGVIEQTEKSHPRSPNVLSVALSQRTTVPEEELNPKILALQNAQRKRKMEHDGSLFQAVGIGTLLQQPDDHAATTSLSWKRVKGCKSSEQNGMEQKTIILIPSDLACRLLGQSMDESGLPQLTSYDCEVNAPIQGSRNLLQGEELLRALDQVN

[2] = Cytotoxicity against human COLO205 cells measured after 48 hrs under hypoxic condition by CCK8 assay; assay type: functional, cell-based; conditions: COLO 205, 48 h
Method in brief: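 COLO 205 cells in RPMI-1640 with 10% FBS, seeded 15 000 cells/well. After 24 h, treated with fresh medium holding compound (0.001−10 μM), tirapazamine positive control or DMSO (0.5%, v/v). Incubated 48 h at 0.5% O2, then CCK-8 added for 2 h at 37 °C and absorbance read at 450 nm. Viability normalized to DMSO controls. Quadruplicate wells, triplicate experiments.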

[3] = target: T1, Hypoxia-inducible factor 1-alpha; experiment: Inhibition of hypoxia-induced HIF1alpha transcriptional activity in human LNCAP cells at 0.1 to 10 uM measured after 18 hrs by hypoxia response element-driven dual luciferase reporter gene assay relative to hypoxia control; assay type: cell-based
Method in brief: (§2)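 LNCaP cells seeded 15 000/well and cotransfected (Lipofectamine 3000) with 10 ng pGL4.42 HRE-luciferase and 1 ng pRL-TK. After 24 h, treated in phenol-free RPMI-1640 with 0.1% charcoal-stripped FBS containing compound (0.1, 1, 10 μM). Incubated 18 h at 1% O2. Dual-luciferase HRE:TK ratio normalized to hypoxic DMSO control. Quadruplicate wells, triplicate experiments, Wilcoxon test with Hochberg correction.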
Target sequence in this assay (Q16665 whole entry, looked up): as above

[4] = Cytotoxicity against human LNCAP cells measured after 18 hrs under hypoxic condition by CCK8 assay; assay type: functional, cell-based
Method in brief: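 LNCaP cells in phenol-free RPMI-1640 with 10% FBS, seeded 15 000 cells/well. After 24 h, exposed to compound (0.1−10 μM), tirapazamine or DMSO (0.5%, v/v) for 18 h at 1% O2. CCK-8 absorbance read at 450 nm after 2 h at 37 °C and normalized to DMSO controls to give percent viability. Quadruplicate wells, triplicate experiments.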

[5] = Cytotoxicity against human HCT116 cells measured after 18 hrs under hypoxic condition by CCK8 assay; assay type: functional, cell-based; conditions: HCT-116, 18 h
Method in brief: (§3)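 HCT 116 cells in McCoy's 5A with 10% FBS, seeded 10 000 cells/well. After 24 h, treated with compound (0.05−50 μM), tirapazamine positive control or DMSO (0.5%, v/v). Incubated 18 h or 48 h at 0.5% O2, then CCK-8 for 2 h at 37 °C with absorbance at 450 nm. Percent viability relative to DMSO controls. Quadruplicate wells, triplicate experiments.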

[6] = target: T1, Hypoxia-inducible factor 1-alpha; experiment: Inhibition of hypoxia-induced HIF1alpha transcriptional activity in human LNCAP cells assessed as compound concentration causing inhibition of transcriptional activity measured after 18 hrs by hypoxia response element-driven dual luciferase reporter gene assay relative to hypoxia control; assay type: cell-based; method in brief: as §2
Target sequence in this assay (Q16665 whole entry, looked up): as above

[7] = target: T1, Hypoxia-inducible factor 1-alpha; experiment: Displacement of GST-tagged p300-CH1 domain (323 to 423 residues) from synthetic biotinylated HIF-1alpha C-TAD domain (786 to 826 residues) (unknown origin) measured after overnight incubation by fluorescence analysis
Method in brief: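 Cell-free protein–protein displacement assay. The p300 CH1 domain is displaced from the HIF-1α C-TAD, which is immobilized on streptavidin-coated plates. IC50 values derived.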
Target sequence in this assay (Q16665 whole entry): as the sequence (Q16665 whole entry, looked up) above

[8] = target: T1, Hypoxia-inducible factor 1-alpha; experiment: Inhibition of hypoxia-induced HIF1alpha transcriptional activity in human HCT116 cells assessed as compound concentration causing inhibition of transcriptional activity measured after 18 hrs by hypoxia response element-driven dual luciferase reporter gene assay relative to hypoxia control; assay type: cell-based; conditions: HCT-116; method in brief: as §1
Target sequence in this assay (Q16665 whole entry, looked up): as above

[9] = target: T1, Hypoxia-inducible factor 1-alpha; experiment: Inhibition of HIF1alpha in human LNCAP cells assessed as hypoxia-induced VEGF secretion at 0.5 uM measured after 18 hrs under hypoxic conditions by ELISA
Target sequence in this assay (Q16665 whole entry, looked up): as above

[10] = Cytotoxicity against human HCT116 cells measured after 48 hrs under hypoxic condition by CCK8 assay; assay type: functional, cell-based; conditions: HCT-116, 48 h; method in brief: as §3
[11] = target: T1, Hypoxia-inducible factor 1-alpha; experiment: Inhibition of HIF1alpha in human LNCAP cells assessed as hypoxia-induced VEGF secretion at 0.25 to 1 uM measured after […] under hypoxic conditions by ELISA; assay type: cell-based
Target sequence in this assay (Q16665 whole entry, looked up): as above

[12] = target: T1, Hypoxia-inducible factor 1-alpha; experiment: Inhibition of hypoxia-induced HIF1alpha transcriptional activity in human HCT116 cells at 0.25 to 0.5 uM measured after 18 hrs by hypoxia response element-driven dual luciferase reporter gene assay relative to hypoxia control; assay type: cell-based; conditions: HCT-116
Method in brief: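 HCT 116 cells seeded 50 000/well and cotransfected with 100 ng pGL4.42 (4×HRE-firefly luciferase) and 10 ng pRL-TK Renilla using Lipofectamine 2000. After 24 h, cells treated in medium with 0.1% FBS, compound 0.01–10 μM. Incubated 18 h at 0.5% O2 or normoxia. HRE:TK signal divided by the mean of the DMSO hypoxic controls gives fold-induction. Quadruplicate wells, triplicate experiments.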

[13] = target: T1, Hypoxia-inducible factor 1-alpha; experiment: Inhibition of hypoxia-induced HIF1alpha transcriptional activity in human LNCAP cells at 0.25 to 0.5 uM measured after 18 hrs by hypoxia response element-driven dual luciferase reporter gene assay relative to hypoxia control; assay type: cell-based
[14] = target: T1, Hypoxia-inducible factor 1-alpha; experiment: Inhibition of HIF-1alpha in human LNCAP cells assessed as decrease in VEGF secretion at 0.5 uM measured after 18 hrs under hypoxic conditions by ELISA; assay type: cell-based
Method in brief: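 LNCaP cells seeded 15 000/well in 96-well plates and incubated overnight at 37 °C. Medium then replaced with medium containing 0.1% charcoal-stripped FBS plus compound at 0.25, 0.5 or 1 μM, or DMSO control. Incubated 18 h at 1% O2. Supernatant diluted 2-fold and VEGF quantified by Quantikine ELISA. Values normalised per cell using CCK-8 viability. Triplicate experiments; exact Wilcoxon test with Hochberg correction.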

[15] = target: T1, Hypoxia-inducible factor 1-alpha; experiment: Inhibition of HIF-1alpha in human PC3 cells assessed as decrease in VEGF mRNA expression level; assay type: cell-based; conditions: PC-3
[16] = target: T1, Hypoxia-inducible factor 1-alpha; experiment: Inhibition of HIF-1alpha in human PC3 cells assessed as decrease in ENO1 mRNA expression level; assay type: cell-based; conditions: PC-3
[17] = target: T1, Hypoxia-inducible factor 1-alpha; experiment: Inhibition of HIF-1alpha in human PC3 cells assessed as decrease in LDHA mRNA expression level; assay type: cell-based; conditions: PC-3

| inhibition [9] | Compound | inhibition (qualitative active call) [1] | IC50 [2] | inhibition outcome (active/inactive) [3] | IC50 [4] | IC50 [5] | Concentration causing inhibition [6] | IC50 [7] | Concentration causing inhibition [8] | IC50 [10] | inhibition [11] | inhibition [12] | inhibition [13] | inhibition [14] | inhibition [15] | inhibition [16] | inhibition [17] |
| --- | --- | --- | --- | --- | --- | --- | --- | --- | --- | --- | --- | --- | --- | --- | --- | --- | --- |
|  | O=C1C2=C(C3=NCCc4c[nH]c1c43)[C@]1(C=C(Br)[C@H](O)C(Br)=C1)CCN2 | Active | 5.1 µM | Active | > 10 µM | 8.6 µM | 1 µM | 35.2 µM | 10 µM |  |  |  |  |  |  |  |  |
| Active | Cn1c(C[C@H](N)C(=O)O)cnc1S[C@H]1[C@H]2C(=O)C=C3S[C@H]4C[C@]31C1=C(N4)C(=O)c3[nH]cc4c3C1=[N+]2CC4 | Active | > 10 µM | Active | > 10 µM | > 10 µM | 0.1 µM | 2.2 µM | 0.5 µM | > 50 µM |  |  |  |  |  |  |  |
|  | O=C1C=C(SSC2=CC(=O)C(Br)=C[C@]23CCNC2=C3C3=NCCc4c[nH]c(c43)C2=O)[C@]2(C=C1Br)CCNC1=C2C2=NCCc3c[nH]c(c32)C1=O | Active | > 10 µM |  | > 10 µM | > 10 µM |  | > 100 µM | 0.1 µM |  |  |  |  |  |  |  |  |
|  | O=C1C2=C3C4=[N+](CCc5c[nH]c1c54)[C@@H]1C(=O)C=C4S[C@@H](C[C@@]43[C@H]1O)N2 | Active | 7.6 µM | Active | 8.3 µM | 6.2 µM | 1 µM | 0.73 µM | 0.1 µM | > 50 µM | Active |  |  |  |  |  |  |
|  | O=C1C=C2S[C@H]3C[C@]2(C=C1Br)C1=C(N3)C(=O)c2[nH]cc3c2C1=NCC3 [(+)-DISCORHABDIN B] | Active | 1.8 µM | Active | 7 µM | 3.1 µM | 1 µM | 3.7 µM | 0.1 µM |  |  |  |  |  |  |  |  |
|  | O=C1C=C(S[C@H]2[C@H]3C(=O)C=C4S[C@H]5C[C@]42C2=C(N5)C(=O)c4[nH]cc5c4C2=[N+]3CC5)[C@]2(C=C1Br)CCNC1=C2C2=NCCc3c[nH]c(c32)C1=O | Active | > 10 µM | Active | > 10 µM | > 10 µM | 1 µM | 2.4 µM | 0.1 µM | 26.8 µM |  |  |  |  |  |  |  |
|  | Nc1n[n+]([O-])c2ccccc2[n+]1[O-] [TIRAPAZAMINE] |  | 47.7 µM |  |  | 72.7 µM |  |  |  | 11.9 µM |  |  |  |  |  |  |  |
|  | CN1C(=O)[C@@]2(CO)SS[C@@]1(Cc1cn([C@]34C[C@@]56SS[C@](CO)(C(=O)N5[C@H]3Nc3ccccc34)N(C)C6=O)c3ccccc13)C(=O)N2C |  |  |  |  |  |  | 1.9 µM |  |  |  | Active | Active | Active |  |  |  |
|  | O=C1C(NC2Cc3cc(Br)c(O)cc3S2)=CC2=NCCc3c[nH]c1c32 (centres undefined) [MAKALUVAMINE F] | Active | > 10 µM | Active | > 10 µM | 7.2 µM | 0.1 µM | 8.3 µM | 0.25 µM |  |  |  |  |  |  |  |  |
|  | CN1C(=O)[C@]23CC4=CC=C[C@H](O)[C@H]4N2C(=O)[C@@]1(CO)SS3 |  |  |  |  |  |  |  |  |  |  |  |  |  | Active | Active | Active |
